ChEMBL document CHEMBL3272237, “Gliotoxin analogues as inhibitors of reverse transcriptase. 1. Effect of lipophilicity” (J Med Chem, 1978)

Legend:
[1] = tested on: Moloney murine leukemia virus; test: Inhibition of Moloney murine leukemia virus reverse transcriptase using [3H-methyl]-dTTP as substrate after 120 mins; parameters: unit not given here
In short: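 Enzyme source was Moloney MLV from infected NIH-3T3 cells, gradient-purified, used as whole virus. Mix: 40 mM Tris-HCl pH 7.8, 50 mM NaCl, 2 mM MnCl2, 1.6 mM DTT, 0.0125% Triton X-100, 0.64 mM each dATP/dCTP/dGTP, [methyl-3H]dTTP. Compounds were tested at 4–400 μg/mL (Me2SO up to 4%). Incubation was 37 °C, sampled at 120 min for acid-precipitable counts, mean of three runs. I50 read from %-of-Me2SO-control plot.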

[2] = Lipophilicity of the compound by reversed-phase TLC analysis; format: physicochemical; conditions: RP-TLC on silylated silica plates impregnated with Dow-Corning 704 fluid
In short: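 Silica gel F-254 plates were silanized with 5% (CH3)2SiCl2 in toluene, then impregnated with 5% Dow-Corning 704 fluid in ether. Spots were 1 μL of 3 mg/mL CH2Cl2 solution. Plates were developed in acetone–water 3:1 saturated with the fluid and visualized with 2% aqueous AgNO3. Rm = log(1/Rf − 1), averaged over five determinations.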

[3] = Lipophilicity of the compound by reversed-phase HPLC analysis; conditions: ODS stationary phase, MeOH-H2O (2:1) mobile phase

Row | SMILES | log(I50×10^5) [1] | Rm [2] | log k' [3]
1 | CCN1C(=O)C23SSC1(C)C(=O)N2c1ccccc1C3(C)C (stereo unspecified) | 1.89 | 0.1636 | -0.34
2 | CC(C)N1C(=O)C23SSC1(C)C(=O)N2c1ccccc1C3(C)C (stereo unspecified) | 1.93 | 0.2769 | -0.1291
3 | CC12SSC3(C(=O)N1c1ccccc1)N(C2=O)c1ccccc1C3(C)C (stereo unspecified) | 1.69 | 0.2892 | -0.1127
4 | CC12SSC3(C(=O)N1Cc1ccccc1)N(C2=O)c1ccccc1C3(C)C (stereo unspecified) | 0.574 | 0.3514 | 0.0994
5 | CN1C(=O)C23SSC1(c1ccccc1)C(=O)N2c1ccccc1C3(C)C (stereo unspecified) | 0.978 | 0.3007 | -0.0527
6 | CN1CC(=O)N2c3ccccc3C(C)(C)C2(S)C1=O (stereo unspecified) | 2.07 | 0.0132 | -1.067
7 | CCCN1C(=O)C23SSC1(C)C(=O)N2c1ccccc1C3(C)C (stereo unspecified) | 1.06 | 0.2717 | -0.0817
